The results in this text go back to PubChem BioAssay AID489030 (Sanford-Burnham Center for Chemical Genomics, 2010).

In general, inhibition refers to the drop in the measured response relative to a control, in per cent.

The structures appear in SMILES notation. The whole screen tested about 330,000 compounds, of which about 2,400 (0.73%) were called active. This excerpt belongs to a sample that is enriched for actives. A number with no mark means an inactive call. Rule for the calls: active = inhibition of at least 40% at 20 µM; inactive = the rest.

Apoptotic protease-activating factor 1 (Homo sapiens), sequence (O14727 whole entry, looked up): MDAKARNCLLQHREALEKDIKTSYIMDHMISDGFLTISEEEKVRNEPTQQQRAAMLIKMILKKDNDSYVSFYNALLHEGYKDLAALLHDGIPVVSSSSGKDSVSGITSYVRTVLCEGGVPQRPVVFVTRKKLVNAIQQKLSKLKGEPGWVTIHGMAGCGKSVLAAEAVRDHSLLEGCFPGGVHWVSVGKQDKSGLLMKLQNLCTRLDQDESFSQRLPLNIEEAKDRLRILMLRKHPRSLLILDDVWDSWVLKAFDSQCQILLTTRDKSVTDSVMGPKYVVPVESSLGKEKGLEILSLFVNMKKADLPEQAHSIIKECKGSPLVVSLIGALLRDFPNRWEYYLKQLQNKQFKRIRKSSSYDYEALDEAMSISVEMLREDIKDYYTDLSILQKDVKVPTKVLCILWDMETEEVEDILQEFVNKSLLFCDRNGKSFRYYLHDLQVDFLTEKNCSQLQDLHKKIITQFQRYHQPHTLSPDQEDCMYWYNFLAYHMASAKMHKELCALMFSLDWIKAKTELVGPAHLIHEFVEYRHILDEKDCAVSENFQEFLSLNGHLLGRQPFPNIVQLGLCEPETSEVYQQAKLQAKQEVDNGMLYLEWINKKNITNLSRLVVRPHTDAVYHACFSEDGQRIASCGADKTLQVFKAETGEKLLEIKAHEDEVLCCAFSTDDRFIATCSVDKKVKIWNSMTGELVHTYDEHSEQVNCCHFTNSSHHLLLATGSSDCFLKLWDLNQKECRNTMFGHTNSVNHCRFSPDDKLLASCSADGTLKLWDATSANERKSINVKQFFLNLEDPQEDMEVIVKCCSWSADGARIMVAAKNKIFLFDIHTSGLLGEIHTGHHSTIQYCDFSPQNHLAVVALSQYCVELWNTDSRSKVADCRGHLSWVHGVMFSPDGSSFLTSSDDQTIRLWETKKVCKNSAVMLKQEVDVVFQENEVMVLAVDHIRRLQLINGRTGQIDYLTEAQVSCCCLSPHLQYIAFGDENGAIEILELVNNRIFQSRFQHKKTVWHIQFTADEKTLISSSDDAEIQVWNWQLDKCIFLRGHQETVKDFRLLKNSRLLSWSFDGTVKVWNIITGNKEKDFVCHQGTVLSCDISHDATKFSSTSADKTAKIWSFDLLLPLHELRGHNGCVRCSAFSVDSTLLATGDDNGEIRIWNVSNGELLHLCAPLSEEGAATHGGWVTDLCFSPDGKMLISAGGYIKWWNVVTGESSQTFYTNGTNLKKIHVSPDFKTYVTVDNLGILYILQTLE

This experiment concerns the target Apoptotic protease-activating factor 1 (Homo sapiens) (UniProt O14727). As to the kind of experiment: inhibitors of human Apaf-1 apoptosome, primary screen, biochemical, DEVD-Rh110 fluorescence, uHTS (AID 489030).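 Note: plate controls were DMSO wells for no effect and DEVD-CHO caspase inhibitor wells for full effect.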 Particulars: reconstituted apoptosome caspase-3 activity, at 20 µM, stronger effect = higher value. Put shortly:
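System: Apoptosome proteins | Medium: Hepes pH 7.5 with detergent and BSA | Also added: Cytochrome c trigger plus (Z-DEVD)2-Rh110 caspase-3 substrate | Incubation: 30 min compound preincubation, 50 min activation, room temperature | Detection: Rhodamine 110 fluorescence at Ex 480/Em 540 nm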
Regarding `COc1cc(OC)cc(-c2c(-c3cccs3)c3cc(-c4ccc(OC)cc4F)ccc3n2C)c1`, the inhibition is 11.7%.

Turning to `Cc1ccc(C(C)C)cc1OCC(=O)Nc1ccccc1N1CCCC1`, the inhibition was 16.1%.

Consider `O=C(CCNS(=O)(=O)c1ccccc1)NCCCc1ccccc1`, for which the inhibition was 4.81%.

With `CC(=O)n1c(C=Nc2ccccc2)c(O)c2ccccc21`, the inhibition was 5.41%.

On to `CCOc1c(Br)cc(/C=C2\C(=O)N(CCC#N)N=C2C)cc1OC`, for which the inhibition was 75.9% (active).

`COC(=O)C[n+]1cccc2ccccc21`: the inhibition is -1.6%.

As to `CCOC(=O)N1CCC(c2cc(=O)n(-c3ccccc3)[nH]2)CC1`, the inhibition is 86.7% (active).

For the compound `O=[N+]([O-])c1c(NCCO)cc(Sc2nc3ccccc3s2)c2nonc12`, the inhibition was 90.7% (active).

Regarding `Cc1cc(N2CCCC2)ccc1NC(=O)COc1ccc(Cl)cc1`, the inhibition was 62.2% (active).

For the compound `Cc1noc(C)c1CSc1nnc2ccc3ccccc3n12`, the inhibition is -5%.

With `O=C(CCC(=O)OCC(F)(F)C(F)F)NCc1ccccc1`, the inhibition is -13%.

Turning to `COCCC(=O)Nc1ccc2c(c1)CN(C(=O)CCOC)CC2`, the inhibition was -12.8%.

For the compound `COc1ccc(OC)c(C(c2nnnn2C(C)(C)C)N2CCc3ccccc3C2)c1` (stereo not given), the inhibition was 11.5%.

As for `CC(C)OC(=O)C(C#N)c1nc2ccccc2nc1N1CCN(Cc2ccccc2)CC1` (stereo not given), the inhibition was 10.2%.

Consider `Cc1ccc(S(=O)(=O)N2CCN(C(=O)c3ccccc3-c3nc4ccccc4s3)CC2)c(C)c1`, for which the inhibition is 40.3% (active).

Take `CCN(C(=O)C1CCCN(c2nc(-c3ccc(OC)cc3)no2)C1)c1ccc(OC)cc1` (stereo not given): the inhibition was 12.2%.

On to `C=C(C)CNc1cc(S(=O)(=O)N2CCOCC2)ccc1Oc1ccccc1`, for which the inhibition is 24.2%.

Consider `CCOc1ccc(Br)cc1S(=O)(=O)Nc1ccc(S(=O)(=O)Nc2cc(C)on2)cc1`, for which the inhibition is 9.47%.

Turning to `Nc1nc(NCC(=O)O)nc(N2CCCCCC2)c1[N+](=O)[O-]`, the inhibition was -0.54%.

Turning to `CCCC[C@@H]1CN=C(N)N1CCc1cccc(F)c1`, the inhibition is 4.48%.

In the case of `CN(C)/C=C(\C#N)C(=O)c1cccnc1Oc1ccc(F)cc1F`, the inhibition was -17.9%.

Regarding `Cc1ccc(C)c2c1cc(C)c1nnc(SCC(=O)Nc3cccc(C(=O)O)c3)n12`, the inhibition is -9.82%.

With `CCOc1ccc(N2CC(C(=O)NCc3ccccn3)CC2=O)cc1` (stereo not given), the inhibition was 1.44%.

As for `Cc1ccc2nc(N3C(=O)C(O)=C(C(=O)c4ccco4)C3c3cccc(O)c3)sc2c1` (stereo not given), the inhibition was 9.5%.

As for `NC[C@H](Cc1ccccc1)NCCc1cc(C(F)(F)F)cc(C(F)(F)F)c1`, the inhibition was 60.8% (active).

On to `COc1ccc(/C=C2/C(=O)N(c3ccccc3)N=C2C)c(OC)c1`, for which the inhibition is 80.1% (active).

Regarding `C/C(=N\NC(=O)c1cc(-c2ccc(O)cc2)nc2ccccc12)c1cccnc1`, the inhibition is 7.65%.

As for `CCC(C)Sc1nc2c(c(=O)[nH]c(=O)n2C)n1CC(O)COc1cccc2ccccc12` (stereo not given), the inhibition was 22.5%.

Regarding `C#CCOCCOCCOCCNc1nc(N2CCN(C(=O)[C@H](CCC(=O)O)n3cc(CN)nn3)CC2)nc(N2CCN(C(=O)[C@H](CCC(=O)O)n3cc(CN)nn3)CC2)n1`, the inhibition is -8.71%.

In the case of `CC(C)CC(=O)N1CCN(Cc2ccccc2Br)CC1`, the inhibition was 8.5%.

On to `CCC(CC)c1nnc(NC(=O)C2=COCCO2)s1`, for which the inhibition was 3.27%.

Turning to `CC(C)OCCCNC(=O)CN1C(=O)/C(=C/c2ccccc2F)Oc2ccccc21`, the inhibition is 11%.

With `Cc1c(-c2nn(C)c(=O)c3ccccc23)oc2ccc(F)cc2c1=O`, the inhibition was 82% (active).

As for `COc1ccc(CNC(=O)c2ccc(NS(=O)(=O)c3ccc4[nH]c(=O)[nH]c4c3)cc2)cc1OC`, the inhibition is 8.25%.

On to `CCN(c1ccc2c(c1)OCO2)S(=O)(=O)c1cc(Br)cc2c1N(C(=O)C1CC1)CC2`, for which the inhibition is 21.5%.

Turning to `CC(C)N(Cc1ccccc1)C(=O)COC(=O)c1ccccc1SCC(=O)N1CCCC1`, the inhibition was 1.56%.

In the case of `Cc1cc(=O)cc(C)[nH]1`, the inhibition is -15%.

Turning to `O=C(NCC1CC1)c1onc(CSc2ccccc2)c1C(=O)NCC1CC1`, the inhibition was 14.7%.

In the case of `CCOC(=O)c1cnc(SC)nc1Sc1ccc(Cl)cc1Cl`, the inhibition is 14%.

Take `CCC(CO)Oc1cc(NC(=O)c2cccc(F)c2)c2ncn(C(C)C)c2c1` (stereo not given): the inhibition is 17.6%.

For `CCOc1cc(-c2nc3cc(C)ccn3c2NCC2CCCO2)ccc1O` (stereo not given), the inhibition is 9.28%.

Consider `CCCNC(=O)Nc1ccccc1C(=O)Nc1ccc(OC)cc1`, for which the inhibition is 11.1%.

As for `Nc1ccc2nn(-c3ccc(Cl)cc3)nc2c1`, the inhibition was 83.8% (active).

Consider `Oc1c(C=Nc2cccc3nsnc23)ccc2ccccc12`, for which the inhibition was 95.8% (active).

As for `CCN1C(=O)N[C@@H](c2ccccc2)C(C(=O)OC)=C1C`, the inhibition was -2.25%.

`CC(=O)N=c1ncn(CC(COC(C)=O)OC(C)=O)c2nc[nH]c12` (stereo not given): the inhibition is 74.2% (active).

For the compound `COCCNC(=O)c1ccccc1-c1nc(-c2ccccc2Cl)no1`, the inhibition is 6.12%.

`COc1ccc(OCCNC(=O)c2cc(C3CC3)nc3c2cnn3C(C)C)cc1`: the inhibition was 15%.

Take `COc1ccc(C2=NS(=O)(=O)N(C)C(C(=O)NC(C)c3ccccc3)=C2)cc1` (stereo not given): the inhibition is 1.57%.

With `COc1cc2ccccc2cc1C(=O)N1CCOCC1`, the inhibition was -7.91%.

For the compound `CN(C(=O)CCNC(=O)Cn1ccc2ccccc2c1=O)c1ccc(Br)cc1`, the inhibition was 3.8%.

As for `CCN1C[C@@H]2[C@@H]3C(=O)N(Cc4ccccc4)C(=O)[C@@H]3[C@](Cc3ccccc3)(C(=O)OC)N2C1=NC1CCCCC1`, the inhibition was 41.2% (active).

For the compound `CN(C)S(=O)(=O)c1ccc2oc(SCC(=O)Nc3ccccc3F)nc2c1`, the inhibition is 61.1% (active).

With `O=C1c2ccccc2-c2ncnc3c(N4CCOCC4)cc(N4CCOCC4)c1c23`, the inhibition is 11.8%.

For `CCOC(=O)N1CCC(NC(=O)CCc2ccccc2)CC1`, the inhibition is -3.62%.

As to `CCN1C(=NCc2ccc(OC)cc2)N[C@@H](CCc2ccccc2)[C@H](C(=O)NCc2ccc(OC)cc2)[C@H]1C`, the inhibition was 40.4% (active).

`CC(OC(=O)c1ccc(NS(=O)(=O)c2ccc3[nH]c(=O)[nH]c3c2)cc1)C(=O)Nc1cccc(Cl)c1Cl` (stereo not given): the inhibition was 14%.

With `Cc1cccc(/C(N)=N/OC(=O)c2ccccc2Cl)c1`, the inhibition is 11.3%.

Regarding `O=C(NCc1cccs1)c1cc(-c2ccccn2)nc2ccc(Br)cc12`, the inhibition was 5.9%.

For `CCOC(=O)COn1c(=O)c(-c2ccc(OCC)cc2)[n+]([O-])c2ccccc21`, the inhibition is 9.6%.

As to `CCOc1ccc(NCCC(=O)c2ccc3c(c2)OCO3)cc1`, the inhibition was 4.39%.

As for `O=C(Nc1cc(S(=O)(=O)N2CCOCC2)ccc1N1CCOCC1)c1c(F)cccc1Cl`, the inhibition is -5.54%.

With `Cc1nc(N)[nH]c(=O)c1Oc1cccc(C(F)(F)F)c1`, the inhibition was -9.16%.

Take `Cc1ccc(Cl)c(OCC(=O)N(C)CC(=O)Nc2ccc(N3CCOCC3)cc2)c1`: the inhibition was 7.19%.

With `C/C(=N\NC(=O)CNc1cccc2ccccc12)c1ccc(Br)s1`, the inhibition was 90.2% (active).

With `COc1ccc(-n2nc3c(N4CCC(C(=O)NCc5ccccc5)CC4)nnc(C)c3c2C)cc1`, the inhibition is 7.29%.

`COc1ccc(-c2nc3cnccn3c2NC2CCCCC2)cc1-c1cccc(Cl)c1`: the inhibition is 36.9%.

Consider `COc1cccc(-n2c(N)cc(=O)nc2SCC(=O)Nc2cc(C)on2)c1`, for which the inhibition was 0.469%.

For the compound `CCOC(=O)c1ccc(NC(=O)c2c(N)n(C)c(=O)[nH]c2=O)cc1`, the inhibition was -13.8%.

As to `O=C(C1CCN(c2nnc(-n3cccc3)s2)CC1)N1CCc2ccccc2C1`, the inhibition is 6.9%.

Consider `COc1cc(CC(=O)N/N=C/c2ccccc2)c([N+](=O)[O-])cc1OC`, for which the inhibition was 8.78%.

For `C(=N/Nc1cc(N2CCOCC2)nc(N2CCOCC2)n1)/c1ccccc1`, the inhibition is 76.5% (active).

On to `CCC(=O)c1ccc(OCC(=O)Nc2ccc(N3CCCCC3)cc2)cc1`, for which the inhibition was -8.58%.

Turning to `CN(CCc1cn[nH]c1)C(=O)CC1C(=O)NCCN1Cc1cccc(Oc2ccccc2)c1` (stereo not given), the inhibition was 13%.

Regarding `COc1ccc(C(CNC(=O)c2ccc(NS(=O)(=O)c3ccc(F)c(C)c3)cc2)N(C)C)cc1` (stereo not given), the inhibition is 26%.
